# M1 PAM: human M1 muscarinic receptor positive allosteric modulators, primary screen, CHO-K1 cells, Fluo-8 calcium fluorescence, 1536-well; 360,000 compounds, 0.088% hits; activation, % at 3 µM; AID 588819, 2011; CHO-K1 hM1, ACh EC20; 0% = ACh EC20, 100% = maximal ACh; Muscarinic acetylcholine receptor M1 (Homo sapiens), P11229; in the data active means activation above about 19%, passing the limit was not always enough
# Target sequence (P11229 whole entry, looked up): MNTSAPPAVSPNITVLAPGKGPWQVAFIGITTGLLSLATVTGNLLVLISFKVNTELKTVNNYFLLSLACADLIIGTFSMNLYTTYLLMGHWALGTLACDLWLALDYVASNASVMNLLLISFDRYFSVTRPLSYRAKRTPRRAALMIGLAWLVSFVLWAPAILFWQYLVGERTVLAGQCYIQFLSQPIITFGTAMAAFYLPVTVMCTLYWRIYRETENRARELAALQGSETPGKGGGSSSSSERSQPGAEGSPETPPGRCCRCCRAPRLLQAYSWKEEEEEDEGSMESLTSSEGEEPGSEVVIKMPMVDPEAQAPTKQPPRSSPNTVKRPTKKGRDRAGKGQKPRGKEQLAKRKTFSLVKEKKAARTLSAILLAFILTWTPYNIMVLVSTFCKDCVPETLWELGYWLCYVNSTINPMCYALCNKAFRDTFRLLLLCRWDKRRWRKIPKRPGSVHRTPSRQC
# CHRM1 agonist: human M1 muscarinic receptor agonists, primary screen, Fluo-8 calcium fluorescence, CHO-K1 cells, HTS; Muscarinic acetylcholine receptor M1 (Homo sapiens), P11229; CHO-K1 hM1, agonist mode; 0% DMSO, 100% acetylcholine EC100; activation, % at 3 µM; 360,000 compounds, 0.33% hits;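 active means activation above the run's mean compound activation plus 3 SD, cut at about 16% in these data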;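 further: peak over basal fluorescence ratio within a 140 s kinetic read after compound addition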
# M1 antag: human M1 muscarinic receptor antagonists, primary screen, CHO-K1 cells, Fluo-8 calcium fluorescence, 1536-well; CHO-K1 hM1, ACh EC80 antagonist; Muscarinic acetylcholine receptor M1 (Homo sapiens), P11229; AID 588852, 2011; 360,000 compounds, 1.3% hits; inhibition, % at 3 µM;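 active means percent inhibition above its own plate's cutoff, namely the mean of that plate's compound wells plus 3 SD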;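 further: peak over basal fluorescence ratio during 140 s after agonist addition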
# TAAR1 antagonist: human TAAR1 antagonists, primary screen, Fluo-8 calcium fluorescence, CHO RD-HGA16 cells. Trace amine-associated receptor 1 (Homo sapiens), Q96RJ0. inhibition, % at 3 µM. antagonist. 360,000 compounds, 1.5% hits;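 active means inhibition above a per-plate cutoff, the mean inhibition of test compounds on that plate plus 3 SD, cut at about 49% in these data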
#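 System: CHO RD-HGA16 cells bearing hTAAR1. Reagent: EC80 β-phenethylamine stimulus. Schedule: seeding 17-24 h prior, 75-min 37 °C, 30-min RT dye loading. Signal: Fluo-8 intracellular calcium dye fluorescence, real-time kinetic reads. Read-out: % inhibition from peak post-agonist over basal fluorescence ratio. Benchmarks: vehicle wells and EC80 agonist wells. Replicates: n of 1.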
# TAAR1 ag: human TAAR1 agonists, primary screen, Fluo-8 calcium fluorescence, CHO RD-HGA16 cells; vehicle wells 0%, saturating PEA agonist 100%; activation, % at 3 µM; 360,000 compounds, 0.99% hits; AID 624467, 2012;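 active means activation above the mean activation of all test compounds in the run plus 3 SD, cut at about 38% in these data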
#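 Assay system – CHO-derived RD-HGA16 cells with stable Gα16 and human TAAR1 · Compound dosing – one-point dosing at 3 µM (nominal) · Incubation – 17-24 h seeding, 75 min 37 °C dye, 30 min RT · Measured by – kinetic Fluo-8 calcium fluorescence · Control set – DMSO vehicle as 0%, PEA at EC100 as 100% · Repeats – single well for each compound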
# TAAR1 ag confirm: human TAAR1 agonists, retest of hits, confirmation, Fluo-8 calcium fluorescence, CHO RD-HGA16 cells; shares compounds with TAAR1 ag; 2,400 compounds, 82% hits; scaled: DMSO 0%, maximal phenethylamine 100%; AID 651783, 2012; activation, % at 3 µM;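 active means activation above a cutoff set at the run's mean compound activation plus 3 SD, cut at about 39% in these data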
# Ga16 nonsel ag: nonselective calcium mobilization agonists, CHO-Ga16 cells, counter-screen for hTAAR1 agonist project, cell-based, fluorescence, CHO-Ga16 parental line; Fluo-8 calcium fluorescence; normalized to maximal ATP response, DMSO zero; shares compounds with TAAR1 ag; 2,400 compounds, 50% hits; activation, % at 3 µM;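 active means activation above the run cutoff, the mean activation over all tested wells plus 3 SD, cut at about 12% in these data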
# TAAR1 desensitize: TAAR1 desensitization by agonist hits, confirmation, counter-screen for TAAR1 agonist project, cell-based, fluorescence, tachyphylaxis; CHO RD-HGA16 hTAAR1, Fluo-8 calcium, beta-PEA response inhibition; inhibition, % at 3 µM; 2,400 compounds, 46% hits; AID 651951, 2012; shares compounds with TAAR1 ag;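 active means inhibition above the run cutoff, the mean inhibition of all test compounds plus 3 SD, cut at about 49% in these data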;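 further: beta-PEA stimulus applied at its EC80; loss of beta-PEA calcium signal after compound pretreatment read as receptor desensitization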
# Ga16 antag count: inhibition of ATP-evoked calcium response in CHO-Ga16 cells, counter-screen for TAAR1 agonist project, cell-based, fluorescence; shares compounds with TAAR1 ag; CHO-Ga16 ATP-induced calcium, Fluo-8 fluorescence; inhibition, % at 3 µM; 2,400 compounds, 39% hits; AID 651952, 2012;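 active means inhibition above the plate's mean compound inhibition plus 3 SD, computed per plate, cut at about 22% in these data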
# Hits are given with their value; n = inactive; x = no result shown. This is a sample that favours compounds with a hit; in the whole collection about 3.4% have one here.
SMILES,M1 PAM,CHRM1 agonist,M1 antag,TAAR1 antagonist,TAAR1 ag,TAAR1 ag confirm,Ga16 nonsel ag,TAAR1 desensitize,Ga16 antag count
Cc1csc(N2CCN(c3cc4c(cc3Cl)nc(-c3ccncc3)n4CCCN3CCCC3)CC2)n1,n,n,n,n,n,x,x,x,x
COc1ccc2c(ccc[n+]2CC(=O)c2ccc(C)cc2)c1,n,n,n,n,n,x,x,x,x
O=C(C[C@@H]1CC[C@H](NC(=O)Cc2ccccn2)[C@@H](CO)O1)NCCc1ccccc1,x,x,x,n,47,63,n,n,n
COc1cccc(Nc2nc(C(N)COCc3ccccc3)cs2)n1 (stereo unspecified),n,n,n,n,59,80,n,56,n
Cc1onc(-c2ccccc2)c1C(=O)NNC(=S)NC(=O)/C=C/c1cccs1,n,n,n,69,115,107,94,79,62
COc1ccc(OC)c(NC(=O)C2(C)CCN2Cc2ccsc2)c1 (stereo unspecified),n,n,n,n,n,x,x,x,x
COc1ccc(-c2cc(C3CCN(Cc4ccc([N+](=O)[O-])cc4)CC3)[nH]n2)cc1,n,n,n,n,48,40,18,n,n
O=C(NCCCl)c1ccc(OCc2ccccc2)cc1Cl,n,n,n,n,48,68,17,56,n
COc1ccc(C(=S)Nc2ccc(C)cc2)cc1,n,n,n,n,n,x,x,x,x
CCN1CCN(C(c2ccc(C(F)(F)F)cc2)c2ccc3cccnc3c2O)CC1 (stereo unspecified),n,n,n,n,n,x,x,x,x
Cn1c(=O)c(NCCc2ccccc2)c2c3c(cccc31)C(=O)c1ccccc1-2,n,166.3,80.3,103.7,407.3,346.4,305.1,103.3,95.4
CC(C)C[C@H]1CN=C(Nc2ccccc2)N1CCCC1CCCC1,n,n,n,n,57,74,36,n,24
O=C(Nc1ccccc1)c1cc(C2CCCCN2C(=O)c2cccs2)on1 (stereo unspecified),n,n,n,n,n,x,x,x,x
Cc1cc2c(nc1C)CCCN2Cc1ccccc1C(F)(F)F,x,x,x,n,n,x,x,x,x
CC(C)C[C@@H]1COc2cccc(NC3CC3)c2S(=O)(=O)N1,x,x,x,n,n,x,x,x,x
O=C(O)c1ccc(N/N=C/C(Br)=C/c2ccccc2)cc1,n,n,n,60,122,n,19,n,n
Nc1nc(-c2ccccc2)cn1/N=C/c1ccccc1,n,n,n,n,61,93,n,70,n
COC(=O)NNC(=O)C12CC3CC(CC(C3)C1)C2,n,n,n,n,n,x,x,x,x
c1ccc(CCNc2ncnc3nc[nH]c23)cc1,n,n,n,n,71,89,n,82,n
COc1cccc(-c2c(C(=O)N/N=C/c3ccc(C)s3)nnn2-c2nonc2N)c1,n,n,n,n,65,87,44,n,n
COCCNC(=O)C(c1ccc(C)cc1)N(Cc1cccs1)C(=O)CCC(=O)Nc1ccccn1 (stereo unspecified),n,n,n,n,n,x,x,x,x
Cc1cc(C)cc([C@H]2C[C@]34CN(Cc5ccccc5)S(=O)(=O)[C@H]3C[C@H]2O4)c1,x,x,x,n,n,x,x,x,x
COc1ccc(C(=O)NCC(=O)OCC(=O)NC2CCCCCC2)cc1,n,n,n,n,n,x,x,x,x
CN(CC(=O)NC(=O)NCc1ccccc1)CC(=O)Nc1ccc(Cl)c(C(F)(F)F)c1,n,n,n,n,n,x,x,x,x
Cc1ccc(C(=O)NNC(=S)NC(=O)COc2ccccc2)cc1,n,n,n,74,142,130,111,89,68
SMILES,M1 PAM,CHRM1 agonist,M1 antag,TAAR1 antagonist,TAAR1 ag,TAAR1 ag confirm,Ga16 nonsel ag,TAAR1 desensitize,Ga16 antag count
COC(=O)[C@]12C[C@H](CC(=O)N3CCCC3)C(=O)N(CCC3=CCCCC3)C1=C[C@H](COCc1ccccc1)O[C@@H]2C,x,x,x,n,n,x,x,x,x
COc1ccc(C(=O)NC(=S)NNC(=O)[C@H]2C[C@@H]2c2ccccc2)cc1OC,n,19,n,49,121,90,70,70,43
Cc1nccn1CC(=O)N/N=C/c1ccccc1O,n,n,n,n,59,63,n,n,n
COc1cccc(CNc2nc3cc(-c4ccccc4CO)sc3c(=O)n2C)c1,n,n,n,n,n,x,x,x,x
Oc1ccc(C=NCCc2ccccc2)cc1,n,n,n,x,x,x,n,x,n
O=C(CSc1nnc(-c2ccc(Cl)cc2)n1Cc1ccco1)Nc1ccc2c(c1)OCCO2,n,n,n,n,n,x,x,x,x
COc1cccc(-c2nnn(CC(=O)N3CCC(C)CC3)n2)c1,n,n,n,n,n,x,x,x,x
CN1CCN(c2ncnc3c2ncn3[C@H]2CN(Cc3ccc(Cl)cc3)C[C@@H](CO)O2)CC1,n,n,n,n,n,x,x,x,x
Nc1nc(CN2CCc3ccccc3C2)nc(Nc2ccccc2)n1,n,n,n,n,59,85,n,n,n
O=C1CCCC(c2ccccc2)N1 (stereo unspecified),n,n,n,n,n,x,x,x,x
O=C(NCN1CCc2ccccc2C1)c1ccccc1,n,n,n,54,82,50,n,n,n
O=C(CNCC1CCCCC1)Nc1ccc(OC(F)(F)F)cc1,n,n,n,n,74,76,51,49,33
CC1(C)C[C@H](O)[C@]2(CO)[C@H](O)C[C@]3(C)C(=CCC4[C@@]5(C)CC[C@H](O)C(C)(C)C5CC[C@]43C)[C@@H]2C1 (stereo partly specified),n,n,n,n,51,n,n,n,n
Cc1cccc(C)c1NC(=O)C(c1ccccc1OC(F)(F)F)N1CCC(c2ccccc2)CC1 (stereo unspecified),x,x,x,n,n,x,x,x,x
CC(C)(C)C(=O)NC(=S)NNC(=O)c1ccc(Cl)cc1Cl,n,117,87,104,202,144,115,107,92
